Laboratory results: ChEMBL document CHEMBL4613270, “Structure-Activity Relationship Study Enables the Discovery of a Novel Berberine Analogue as the RXRα Activator to Inhibit Colon Cancer” (J Med Chem, 2020)
Calls of active or inactive are those of the source.

Experiments:
[1] = molecular target: T1, Retinoic acid receptor RXR-alpha (Homo sapiens) (UniProt P19793); assay: In-vivo activation of RXRalpha in BALB/c mouse xenografted with human KM12C cells assessed as induction of beta-catenin protein degradation at 100 mg/kg, ig dosed daily for 15 days by Western blot analysis; format: functional, organism-based
T1 sequence (whole entry): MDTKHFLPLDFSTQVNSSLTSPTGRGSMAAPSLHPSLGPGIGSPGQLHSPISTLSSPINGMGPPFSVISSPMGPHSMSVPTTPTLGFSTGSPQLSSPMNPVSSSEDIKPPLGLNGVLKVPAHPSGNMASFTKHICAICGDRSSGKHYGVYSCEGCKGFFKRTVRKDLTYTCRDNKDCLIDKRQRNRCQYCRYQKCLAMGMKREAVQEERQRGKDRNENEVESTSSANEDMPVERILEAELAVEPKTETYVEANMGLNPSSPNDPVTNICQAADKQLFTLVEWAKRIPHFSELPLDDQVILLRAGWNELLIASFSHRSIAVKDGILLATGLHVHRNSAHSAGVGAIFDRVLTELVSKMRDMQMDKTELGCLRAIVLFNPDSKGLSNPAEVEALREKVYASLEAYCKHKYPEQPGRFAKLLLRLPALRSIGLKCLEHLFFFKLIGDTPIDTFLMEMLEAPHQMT

SW-620 = assay: Inhibition of cell proliferation of human SW620 cells incubated for 15 hrs by MTT assay; format: functional, cell-based; details: SW-620, 15 h
Procedure, shortened: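 Cells plated at 1×10⁴ per well, incubated overnight at 37 °C, then exposed to a concentration series for 15 h. MTT (5 mg/mL stock) added for 4 h at 37 °C. Formazan dissolved in DMSO and absorbance read at 570 nm. IC50 derived from the dose-response curve.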

[2] = molecular target: T2, Retinoic acid receptor RXR-alpha (Homo sapiens, UniProt P19793); assay: Binding affinity to His-tagged RXRalpha LBD (unknown origin) expressed in Escherichia coli strain BL21 (DE3) by fluorescence quenching analysis
T2 sequence (P19793 whole entry): T1 sequence (whole entry)
Procedure, shortened: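 His-RXRα-LBD expressed from pET15b in E. coli BL21(DE3), induced with 0.1 mM IPTG at 16 °C for 16 h, purified on Ni-NTA. Protein held at 1 μM in PBS pH 7.4 and titrated with ligand (2–30 μM). Excitation 280 nm, emission scanned 290–600 nm, DMSO blank subtracted, each spectrum measured three times. Apparent Kd taken from the titration curve.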

[3] = molecular target: T1, Retinoic acid receptor RXR-alpha (Homo sapiens); assay: Activation of RXRalpha in human KM12C cells assessed as inhibition of Wnt/beta-catenin-dependent transcriptional activity at 25 to 50 uM incubated for 15 hrs by TOP/FOP luciferase assay; format: cell-based
Procedure, shortened: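 TOP/FOP reporter: cells co-transfected by lipofection with pRL-TK plus TOPflash or FOPflash; compound added 20 h after transfection for 15 h; passive lysis at 4 °C, 1 h; firefly and Renilla luciferase measured by dual-luciferase assay.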

[4] = molecular target: T1, Retinoic acid receptor RXR-alpha (Homo sapiens); assay: Activation of RXRalpha in human KM12C cells assessed as induction of beta-catenin protein degradation at 25 to 50 uM incubated for 15 hrs by Western blot analysis; format: cell-based
[5] = molecular target: T1, Retinoic acid receptor RXR-alpha (Homo sapiens); assay: Activation of RXRalpha in human SW620 cells assessed as induction of beta-catenin protein degradation at 40 to 80 uM incubated for 15 hrs by Western blot analysis; format: cell-based; details: SW-620
[6] = molecular target: T1, Retinoic acid receptor RXR-alpha (Homo sapiens); assay: Activation of RXRalpha (unknown origin) expressed in human KM12C cells co-expressing beta-catenin and c-Cbl assessed as induction of beta-caten interaction with c-Cbl at 25 to 50 uM incubated for 15 hrs by mammalian two-hybrid assay; format: cell-based
Procedure, shortened: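 Mammalian two-hybrid: cells co-transfected by lipofection with pBIND-β-catenin/S33Y plus pACT-RXRα (RXRα–β-catenin) or pACT-c-Cbl (β-catenin–c-Cbl); 20 h after transfection, compound added for 15 h; cells lysed in passive lysis buffer, 4 °C, 1 h; firefly and Renilla luciferase read by dual-luciferase kit.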

[7] = molecular target: T1, Retinoic acid receptor RXR-alpha (Homo sapiens); assay: Activation of RXRalpha in human KM12C cells assessed as reduction in Cdc2 protein expression at 25 to 50 uM incubated for 15 hrs by Western blot analysis; format: cell-based
[8] = molecular target: T1, Retinoic acid receptor RXR-alpha (Homo sapiens); assay: Activation of RXRalpha in human KM12C cells assessed as reduction in Cdc2 mRNA expression at 25 to 50 uM incubated for 15 hrs by real-time PCR analysis; format: cell-based
[9] = molecular target: T1, Retinoic acid receptor RXR-alpha (Homo sapiens); assay: Activation of RXRalpha in human KM12C cells assessed as […] crease in p21 (WAF1/CIP1) mRNA expression at 25 to 50 uM incubated for 15 hrs by real-time PCR analysis; format: cell-based
[10] = molecular target: T1, Retinoic acid receptor RXR-alpha (Homo sapiens); assay: Activation of RXRalpha in human HCT116 cells assessed as reduction in c-Myc protein expression at 30 to 60 uM incubated for 15 hrs by Western blot analysis; format: cell-based; details: HCT-116
[11] = molecular target: T1, Retinoic acid receptor RXR-alpha (Homo sapiens); assay: Activation of RXRalpha in human HCT116 cells assessed as reduction in c-Myc mRNA expression at 30 to 60 uM incubated for 15 hrs by real-time PCR analysis; format: cell-based; details: HCT-116
[12] = molecular target: T1, Retinoic acid receptor RXR-alpha (Homo sapiens); assay: Activation of RXRalpha in human SW620 cells assessed as reduction in Cdc2 mRNA expression at 40 to 80 uM incubated for 15 hrs by real-time PCR analysis; format: cell-based; details: SW-620
[13] = molecular target: T1, Retinoic acid receptor RXR-alpha (Homo sapiens); assay: Activation of RXRalpha in human SW620 cells assessed as increase in p21 (WAF1/CIP1) protein expression at 40 to 80 uM incubated for 15 hrs by Western blot analysis; format: cell-based; details: SW-620
[14] = molecular target: T1, Retinoic acid receptor RXR-alpha (Homo sapiens); assay: Activation of RXRalpha in human SW620 cells assessed as […] crease in p21 (WAF1/CIP1) mRNA expression at 40 to 80 uM incubated for 15 hrs by real-time PCR analysis; format: cell-based; details: SW-620
[15] = molecular target: T1, Retinoic acid receptor RXR-alpha (Homo sapiens); assay: In-vivo activation of RXRalpha in BALB/c mouse xenografted with human KM12C cells assessed as reduction in c-Myc protein expression at 100 mg/kg, ig dosed daily for 15 days by Western blot analysis; format: functional, organism-based
Procedure, shortened: (§1)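 KM12C cells (1×10^6 per mouse in 100 μL HBSS) injected subcutaneously into both flanks of nude mice; after seven days, randomized to three groups, dosed intragastrically once daily for 15 days with vehicle (CMC-Na) or 100 mg/kg compound; mice euthanized and tumors removed for analysis.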

[16] = molecular target: T1, Retinoic acid receptor RXR-alpha (Homo sapiens); assay: In-vivo activation of RXRalpha in BALB/c mouse xenografted with human KM12C cells assessed as induction of beta-catenin protein degradation at 100 mg/kg, ig dosed daily for 15 days by immunohistochemistry analysis; format: functional, organism-based; procedure, shortened: as §1
[17] = molecular target: T1, Retinoic acid receptor RXR-alpha (Homo sapiens); assay: In-vivo activation of RXRalpha in BALB/c mouse xenografted with human KM12C cells assessed as reduction in Cdc2 mRNA expression at 100 mg/kg, ig dosed daily for 15 days by real-time PCR analysis; format: functional, organism-based; procedure, shortened: as §1
[18] = Toxicity in BALB/c mouse xenografted with human KM12C cells assessed as effect on biochemical parameter by measuring ALT level at 100 mg/kg, ig dosed daily for 15 days by automatic chemistry analyzer based analysis (reference value: 24.18 +/- 0.77 U/L); format: organism-based; details: in vivo, po, 360 h
[19] = Toxicity in BALB/c mouse xenografted with human KM12C cells assessed as effect on biochemical parameter by measuring calcium level at 100 mg/kg, ig dosed daily for 15 days by automatic chemistry analyzer based analysis (reference value: 2.27 +/- 0.059 mmol/L); format: organism-based; details: in vivo, po, 360 h

COc1ccc2c(c1)CC[n+]1cc3c(OC)cccc3cc1-2.[Cl-]
active: Activity [1] | Activity [3] | Activity [4] | Activity [5] | Activity [6] | Activity [7] | Activity [8] | Activity [9] | Activity [10] | Activity [11] | Activity [12] | Activity [13] | Activity [14] | Activity [15] | Activity [16] | Activity [17]
36.2 µM: IC50 (SW-620)
18.9 µM: Kd [2]
2.23 mmol/L: Activity [19]
27.2 U/L: Activity [18]

COc1ccc2cc3[n+](cc2c1OC)CCc1cc2c(cc1-3)OCO2.[Cl-] [BERBERINE CHLORIDE]
24.8 µM: Kd [2]
126 µM: IC50 (SW-620)
2.13 mmol/L: Activity [19]
27.9 U/L: Activity [18]
active: Activity [1] | Activity [3] | Activity [4] | Activity [5] | Activity [6] | Activity [7] | Activity [8] | Activity [9] | Activity [10] | Activity [11] | Activity [12] | Activity [13] | Activity [14] | Activity [15] | Activity [16] | Activity [17]
